From PubChem
Only some compounds are listed: those with a hit (about 0.85% of all), similar ones and a draw of the others.
TRPN1 ag = activates the zebrafish TRPN1 channel; 220,000 tested, 0.18% active; activation, % at 3 µM; HEK293 zebrafish TRPN1-YFP, Fluo-8 calcium fluorescence; 100% = response to 87 µM carbachol; AID 1424;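 active = activation above its plate's cutoff, the mean activation of test wells on that plate plus 3 SD, cut at about 19% in these data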;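 also: 0% = DMSO alone and 100% = 87 µM carbachol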
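Control set: carbachol 87 µM as high control, DMSO as low control; system: HEK293 stable line with zebrafish TRPN1-YFP; read-out: % activation versus carbachol response; detection: intracellular calcium fluorescence with Fluo-8; doses: single test compound dose, 3 µM nominal, 0.3% DMSO; schedule: dye 1 h 37 °C plus 30 min RT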
OXTR ag = agonists of human oxytocin receptor; P30559; AID 2435; activation, % at 3 µM; 320,000 tested, 0.32% active; CHO-OTR cells, Fluo-8 calcium fluorescence; normalized: DMSO 0%, oxytocin 100%;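 active = activation above the mean of all tested compounds plus 3 SD, cutoff set per screening run, cut at about 20% in these data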;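 also: peak over basal fluorescence ratio from a 100 s FLIPR kinetic read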
Target sequence (P30559 whole entry, looked up): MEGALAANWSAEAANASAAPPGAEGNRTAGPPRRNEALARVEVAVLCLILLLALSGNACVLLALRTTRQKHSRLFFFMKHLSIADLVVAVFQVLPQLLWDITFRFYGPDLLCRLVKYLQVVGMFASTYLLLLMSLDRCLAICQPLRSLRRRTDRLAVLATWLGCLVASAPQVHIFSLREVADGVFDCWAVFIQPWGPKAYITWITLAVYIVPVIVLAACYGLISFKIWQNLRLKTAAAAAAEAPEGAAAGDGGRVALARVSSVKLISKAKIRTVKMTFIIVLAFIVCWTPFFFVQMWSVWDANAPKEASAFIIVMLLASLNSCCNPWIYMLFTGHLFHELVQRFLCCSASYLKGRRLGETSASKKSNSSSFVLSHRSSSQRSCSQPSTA
V1R ag counter = counter-screen for oxytocin receptor agonists: human V1a receptor agonists; CHO-V1R cells, Fluo-8 calcium fluorescence, agonist mode; 0% DMSO, 100% 3 nM vasopressin; activation, % at 3 µM; 320,000 tested, 0.25% active;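 active = activation above the mean activation of all tested compounds plus 3 SD, per screening run, cut at about 20% in these data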;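 also: signal is peak over basal fluorescence ratio across a 100 second FLIPR read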
CRFR2-BP ag = CRF-BP/CRF-R2 complex agonism; HEK293 CRF-R2/CRF-BP, calcium dye fluorescence (FLIPR); percent of saturating CRF peptide response; activation, % at 13.2 µM; 350,000 tested, 0.46% active; AID 588473;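 active = activation of at least 50%, plus an integration ratio under a set limit after plate pattern correction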;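 also: plate controls were neutral control wells without compound for no effect and CRF at EC100 for full effect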
TRPML3 ag = agonists of human TRPML3 channel; Q8TDD5; HEK293 TRPML3-YFP, Fluo-8 calcium fluorescence; 100% = the carbachol control signal; activation, % at 3 µM; 220,000 tested, 0.29% active; AID 1448;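 active = activation above its plate's cutoff, the mean activation of the plate's test wells plus 3 SD, cut at about 12% in these data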;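 also: 0% = DMSO only wells and 100% = carbachol wells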
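system = HEK293 cells stably carrying human TRPML3-YFP | doses = one concentration, 3 µM nominal, 0.3% DMSO | timing = dye loading 1 h 37 °C then 30 min ambient, 125 s read | detection = Fluo-8 calcium dye fluorescence, ex 470-495, em 515-575 nm | benchmarks = high control carbachol 87 µM, low control DMSO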
OXTR potentiate = human OXTR potentiation; CHO-OTR cells, Fluo-8 calcium fluorescence, potentiator mode; 0% = oxytocin EC15, 100% = EC100; P30559; activation, % at 3 µM; 320,000 tested, 0.061% active; AID 2445;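 active = activation above that plate's cutoff, the mean activation of tested compounds plus 3 SD, cut at about 6.6% in these data, passing the limit was not always enough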;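 also: 100% uses oxytocin at 75 nM as the full agonist control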
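test system = CHO-OTR cells, human receptor | compound = single-point 3.0 µM | schedule = 6 min compound pre-incubation at room temperature, 100 s kinetic read | signal = Fluo-8 no-wash calcium dye fluorescence, excitation 470-495 nm, emission 515-575 nm | repeats = single well per compound, singlicate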
Active calls of the source: *; · = no result given.

SMILES | TRPN1 ag | OXTR ag | V1R ag counter | CRFR2-BP ag | TRPML3 ag | OXTR potentiate
Cc1cc(NC(=O)C(C)C)ncc1NC(=O)CCc1ccccc1 | 1 | 0 | 0 | 141* | 0 | -20
O=C(Nc1nnc(-c2ccccc2)o1)c1cc(Cl)sc1Cl | 1 | -1 | -1 | 188* | 1 | -6
COc1cccc(NC(=O)Cn2nnc(C(=O)Nc3ccccc3)c2N)c1 | -1 | 0 | -1 | 0 | 0 | -16
N#C/C(=C\c1ccc(-c2cccc([N+](=O)[O-])c2)o1)C(=O)Nc1nc(-c2cccs2)cs1 | 1 | -1 | -1 | 0 | 0 | -8
Cc1ccc(S(=O)(=O)C(C#N)c2nc3ccccc3nc2N2CCCC2)cc1 (configuration not stated) | 3 | 0 | 1 | 56* | 2 | -3
COc1ccc(C(=O)Nc2nnc(-c3ccccc3)o2)cc1OC | 0 | -1 | 0 | -1 | 1 | -3
COc1ccc(NS(=O)(=O)c2cc([N+](=O)[O-])ccc2N/N=C\c2c(C)[nH]c3ccccc23)cc1 | 0 | 10 | 7 | 48 | 0 | -11
Cc1ccccc1CSCC(=O)Nc1ccccc1Br | · | -2 | -1 | 0 | · | 3
Cc1ccc(NS(=O)(=O)c2ccc(C(=O)OCC(=O)Nc3cc(C)on3)cc2)cc1 | 22* | · | · | 20 | 11 | ·
CCC1CCCCN1C(=O)c1cc(S(=O)(=O)N2CCOCC2)ccc1C (configuration not stated) | · | 0 | 0 | 0 | · | -2
CCc1ccc(-c2nc(CN3CCC(C(=O)N4CCN(c5ccccc5)CC4)CC3)c(C)o2)cc1 | 3 | 29* | 34* | 313* | 4 | -11
CC(NC(=O)c1ccccc1)C(=O)N/N=C/c1ccco1 (configuration not stated) | · | 0 | 0 | 1 | · | 0
COc1cc(CNCCc2ccc(S(N)(=O)=O)cc2)ccc1OCc1ccc(Cl)cc1 | 4 | 9 | 9 | 4 | 3 | -12
C(=Cc1nc2ccccc2o1)c1ccc2c(c1)OCO2 | · | · | · | 6 | · | ·
O=C(NCc1cccc(C(F)(F)F)c1)c1cccc2c1C(=O)c1ccc(N3CCC(Cc4ccccc4)CC3)cc1S2(=O)=O | · | 23* | 24* | 67* | · | -11
COc1cccc(C2C=C(c3ccc(Br)s3)Nc3ncnn32)c1OC (configuration not stated) | 2 | 2 | 2 | 106* | 1 | -16
O=C(N/N=C/c1cc(Cl)cc(Cl)c1O)c1ccncc1 | 24* | 29* | 28* | 109* | 9 | -10
Cc1cc(C)nc(NS(=O)(=O)c2ccc(NC(=O)C3(c4ccc([N+](=O)[O-])cc4)CCCC3)cc2)n1 | 16 | 22* | 22* | 21 | 7 | -7
CCCCC(=O)NC(=S)NNC(=O)c1ccc(Cl)cc1Cl | 3 | · | · | 111* | 1 | ·
O=C(c1ccc(NS(=O)(=O)c2ccc3[nH]c(=O)[nH]c3c2)cc1)N1CCCC(C(F)(F)F)C1 (configuration not stated) | · | 0 | 0 | -1 | · | 0
O=C(O)c1cccc(-c2ccc(/C=N/Nc3ccc([N+](=O)[O-])cc3)o2)c1 | 24* | 26* | 34* | 166* | 11 | -9
OCCCc1nc2n(n1)C(c1cccs1)C=C(c1ccccc1)N2 (configuration not stated) | 0 | 82* | 50* | · | 0 | -12
Cc1ccc(S(=O)(=O)NCC(=O)OCC(=O)Nc2ccc3c(c2)OCCO3)cc1 | · | -2 | 0 | -2 | · | -8
O=C(NCc1cccc(F)c1)c1cccc2c1C(=O)c1ccc(N3CCC(Cc4ccccc4)CC3)cc1S2(=O)=O | · | 11 | 17 | 75* | · | -11
COc1ccc(C2(C(=O)NCCc3ccccc3)CCCC2)cc1OC | · | -2 | -2 | -4 | · | -5
SMILES | TRPN1 ag | OXTR ag | V1R ag counter | CRFR2-BP ag | TRPML3 ag | OXTR potentiate
CN(Cc1ccccc1F)C(=O)c1ccccc1Sc1ccccc1C#N | · | -1 | 0 | -1 | · | -10
O=C(NCc1ccco1)c1sc(=S)n2c1[nH]c(=O)c1ccccc12 | 3 | 24* | 21* | 55* | 1 | -11
Cc1cc(C(=O)NCC(c2ccco2)N2CCCC2)c2ccccc2n1 (configuration not stated) | · | 1 | 2 | 0 | · | -8
CCC(C)N1CCNCC1 (configuration not stated) | 1 | 0 | 1 | -1 | 1 | -17
O=C(NCCc1ccc(F)cc1)c1cccc2c1C(=O)c1ccc(N3CCC(Cc4ccccc4)CC3)cc1S2(=O)=O | · | 30* | 27* | 174* | · | -10
Cc1cccc2cc3c(N)c(C#N)sc3nc12 | 2 | 3 | 4 | 20 | 1 | -4
Nc1c(C(=O)C2CC2)sc2nc(-c3ccccc3)cc(C(F)(F)F)c12 | 1 | 2 | 6 | 238* | 2 | -14
COc1cc(/C=C2\SC(=S)N(NC(=O)c3ccc(O)cc3)C2=O)ccc1O | · | 64* | 25* | 53* | · | -10
O=C(NCc1cccc(F)c1)c1cccc2c1C(=O)c1ccc(N3CCCC3)cc1S2(=O)=O | · | 20* | 26* | 91* | · | -7
COc1ccc(C(C)NC(=S)NCc2ccc(F)cc2)cc1 (configuration not stated) | · | 9 | 9 | 3 | · | -16
CCOc1cc(/C=N/N2CCOCC2)ccc1OCc1ccc(C(=O)OC)o1 | 382* | -2 | -1 | 0 | 144* | -7
C#CCOCCOCCOCCNc1nc(N2CCN(C(=O)CCCCCCCCCCNC(=O)[C@H]([C@@H](C)CC)n3cc(CCCCN=C(N)N)nn3)CC2)nc(N2CCN(C(=O)CCCCCCCCCCNC(=O)[C@H](CO)n3cc(CCCCCN)nn3)CC2)n1 | · | -1 | 6 | 76* | · | -19
COc1ccc(S(=O)(=O)NCC(c2ccc(F)cc2)N2CCN(C)CC2)cc1 (configuration not stated) | · | 1 | 0 | 0 | · | 4
O=C(NCCS(=O)(=O)N1CCN(c2ccc(F)cc2)CC1)c1ccco1 | · | -1 | 1 | -2 | · | -5
N#Cc1cccc(NC(=O)CSc2ccccc2)c1 | 0 | 2 | 1 | -6 | 1 | -9
O=C(CN1C(=O)C2C3CC(C(Br)C3Br)C2C1=O)N1CCN(Cc2ccccc2)CC1 (configuration not stated) | 27* | 15 | 1 | 24 | 8 | -17
O=C(Nc1ccccc1)Nc1cccc(C(F)(F)F)c1 | 24* | 9 | 11 | 2 | 14* | -11
CCC(Oc1cc(Cl)ccc1Cl)C(=O)NNC(=O)CCC(=O)O (configuration not stated) | 0 | 1 | 1 | 0 | 1 | 11
Cc1nn(C)cc1C(C(=O)NC1CCCCC1)N(C(=O)Cc1cccs1)c1ccc(Cl)cc1 (configuration not stated) | 1 | 6 | 11 | 58* | 1 | -7
COc1cc(/C=C2\SC(=S)N(C(Cc3ccccc3)C(=O)O)C2=O)ccc1O (configuration not stated) | 22* | 28* | 30* | 30 | 12* | -8
